These results are taken from ChEMBL document CHEMBL3085701, “Optimization of novel indole-2-carboxamide inhibitors of neurotropic alphavirus replication” (J Med Chem, 2013).

Data set [1] is described as follows: Cytotoxicity against human BE(2)-C cells after 18 to 20 hrs by MTT assay. Format: cell-based.
The target of data set [2] is MDR1 (ABCB1, P-glycoprotein) (Homo sapiens, UniProt P08183). The data set can be described thus: Inhibition of human MDR1 expressed in MDCK2 cells assessed as increase of rhodamine 123 uptake at 30 uM up to 240 mins relative to control. Format: ADME, cell-based, MDCK-II. To be noted: MDCK2 cells expressing human MDR1, probe rhodamine 123. A digest of the protocol:
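Confluent MDR1-MDCKII cells (human Pgp-transfected) given fresh DMEM with 10 μM rhodamine 123, plus vehicle, tariquidar (5 μM) or compound (30 μM). Uptake at 37°C from 1 to 240 min, stopped by ice-cold PBS washes. Fluorescence read at ex 525/em 560-640 nm. Result expressed as % of same-day tariquidar effect, (Cav−Cveh)*100/(Ctar−Cveh). Triplicates on ≥3 occasions.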

Data set [3] deals with Western equine encephalitis virus. The data set can be described thus: Antiviral activity against Western equine encephalomyelitis virus infected in human BE(2)-C cells assessed as inhibition of viral RNA replication after 18 to 20 hrs by luciferase reporter gene assay. Format: functional, cell-based.
A short description of data set [4]: Therapeutic index, ratio of CC50 for human BE(2)-C cells to IC50 for Western equine encephalitis virus. To be noted: read-out: Ratio CC50/IC50.
Data set [5] in a line: Kinetic solubility of the compound. Format: physicochemical.
Data set [6] in a line: Plasma concentration in C57BL/6 mouse at 20 mg/kg, ip after 2 hrs. Format: ADME, organism-based. Further details: dose 20 mg/kg, route intraperitoneal. A digest of the protocol:
(§1)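 C57BL/6 female mice given a single IP injection of compound in 2% sterile DMSO/PBS, at the stated dose. Duplicate mice per time point. Blood taken by cardiac puncture into EDTA and plasma separated. Cerebrum harvested after PBS perfusion and flash-frozen. Drug quantified by LC/MS/MS as ng/mL plasma or ng/g brain.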

Data set [7] relates to Brain. Put plainly: Drug level in C57BL/6 mouse brain at 20 mg/kg, ip after 12 hrs. Format: ADME, organism-based. Details: dose 20 mg/kg, route intraperitoneal. To be noted: in vivo, BLD = below limit of detection. A digest of the protocol:
(§2)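 Female C57BL/6 mice were given a single IP dose in 2% sterile DMSO/PBS. At each time point, duplicate mice had blood taken by cardiac puncture. They were then perfused with PBS, and the cerebrum was harvested and flash frozen on dry ice. Brain drug levels were quantified by LC/MS/MS and reported as ng/g; BLQ means below the limit of quantitation.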

Data set [8] can be described thus: Half life in Balb-C mouse liver microsomes. Format: ADME, Microsome. A digest of the protocol: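 Compound incubated with Balb-C mouse liver microsomes, and half-life determined for oxidative metabolism. Values are means of ≥2 independent incubations.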
The next data set concerns Plasma. The data set can be described thus: Plasma concentration in C57BL/6 mouse at 20 mg/kg, ip after 12 hrs. Format: ADME, organism-based. Details: dose 20 mg/kg, route intraperitoneal. To be noted: in vivo, BLD = below limit of detection. The procedure, abridged:
as §1

For data set [9], the system named is Western equine encephalitis virus. The data set can be described thus: Antiviral activity against Western equine encephalomyelitis virus infected in human BE(2)-C cells assessed as reduction of viral titer at 25 uM after 24 hrs by plaque reduction assay (reference value: 25.7 +/- 5.2 x 10^6 pfu/ml). Format: functional.
A short description of data set [10]: Cytotoxicity against human BE(2)-C cells assessed as cell viability at 25 uM after 24 hrs by MTT assay relative to control. Format: cell-based. To be noted: read-out: Activity.
In a further data set the test system is Fort Morgan virus. The data set can be described thus: Antiviral activity against Fort Morgan virus infected in human BE(2)-C cells assessed as reduction of viral titer at 25 uM after 24 hrs by plaque reduction assay (reference value: 47.1 +/- 10.5 x 10^6 pfu/ml). Format: functional.
Data set [11] is described as follows: Drug level in C57BL/6 mouse brain at 20 mg/kg, ip after 30 mins. Format: ADME, organism-based. Further details: dose 20 mg/kg, route intraperitoneal. The note with it: read-out: Drug uptake. A digest of the protocol: as §1
A short description of data set [12]: Plasma concentration in C57BL/6 mouse at 20 mg/kg, ip after 30 mins. Format: ADME, organism-based. Further details: dose 20 mg/kg, route intraperitoneal. A digest of the protocol:
as §1

For data set [13], the system named is Brain. The data set can be described thus: Drug level in C57BL/6 mouse brain at 20 mg/kg, ip after 2 hrs. Details: dose 20 mg/kg, route intraperitoneal. Format: ADME, organism-based. The note with it: in vivo, BLD = below limit of detection. The procedure, abridged: as §2

Sequence of MDR1 (ABCB1, P-glycoprotein) (P08183 whole entry): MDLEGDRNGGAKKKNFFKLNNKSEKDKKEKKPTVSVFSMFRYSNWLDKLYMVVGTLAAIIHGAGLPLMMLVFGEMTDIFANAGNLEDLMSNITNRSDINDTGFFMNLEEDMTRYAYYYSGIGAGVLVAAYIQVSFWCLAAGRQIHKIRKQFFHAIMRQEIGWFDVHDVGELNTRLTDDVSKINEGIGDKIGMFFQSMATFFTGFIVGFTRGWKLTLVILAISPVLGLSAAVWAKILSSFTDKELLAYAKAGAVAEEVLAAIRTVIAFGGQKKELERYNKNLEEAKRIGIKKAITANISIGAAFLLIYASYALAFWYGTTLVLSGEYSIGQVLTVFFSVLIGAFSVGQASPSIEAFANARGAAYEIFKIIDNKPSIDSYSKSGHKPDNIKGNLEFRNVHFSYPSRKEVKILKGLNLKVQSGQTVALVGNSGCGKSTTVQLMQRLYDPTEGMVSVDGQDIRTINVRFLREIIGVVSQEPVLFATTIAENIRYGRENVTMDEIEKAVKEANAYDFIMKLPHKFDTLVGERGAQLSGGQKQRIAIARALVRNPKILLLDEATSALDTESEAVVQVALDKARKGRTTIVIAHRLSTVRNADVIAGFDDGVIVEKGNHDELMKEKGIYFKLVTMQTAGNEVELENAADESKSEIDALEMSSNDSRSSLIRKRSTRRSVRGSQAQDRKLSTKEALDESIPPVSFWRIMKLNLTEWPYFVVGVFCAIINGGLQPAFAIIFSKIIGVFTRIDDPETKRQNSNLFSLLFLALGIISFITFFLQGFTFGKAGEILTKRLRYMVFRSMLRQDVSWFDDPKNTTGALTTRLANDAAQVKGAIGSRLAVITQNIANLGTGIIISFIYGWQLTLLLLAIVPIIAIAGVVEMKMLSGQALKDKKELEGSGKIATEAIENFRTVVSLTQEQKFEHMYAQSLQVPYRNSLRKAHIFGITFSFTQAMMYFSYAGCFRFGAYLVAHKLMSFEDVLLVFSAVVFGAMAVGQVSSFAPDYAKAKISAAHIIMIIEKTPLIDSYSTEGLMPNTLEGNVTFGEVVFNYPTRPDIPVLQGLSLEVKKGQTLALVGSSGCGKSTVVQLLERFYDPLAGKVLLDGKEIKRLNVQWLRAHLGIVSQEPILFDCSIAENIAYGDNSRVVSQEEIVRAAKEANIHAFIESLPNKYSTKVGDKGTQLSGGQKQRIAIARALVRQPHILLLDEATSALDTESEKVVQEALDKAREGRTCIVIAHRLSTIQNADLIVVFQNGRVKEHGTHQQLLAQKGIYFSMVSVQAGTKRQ

Compound `O=C(NCCc1ccncc1)C1CCN(C(=O)c2cc3ccccc3n2Cc2c(F)cccc2F)CC1` had a CC50 in data set [1] (be(2)-c) of 34500 nM. In data set [2], the inhibition at 4 h, 30 µM stood at 28.5%. Also, the IC50 in [3] stood at 1300 nM. The selectivity ratio in data set [4] turned out to be 50.

On to `O=C(NCCc1ccncc1)C1CCN(C(=O)c2cccn2Cc2ccc(Cl)cc2)CC1`, for which the Kinetic_solubility in data set [5] worked out at 125 µM. Also, the cytotoxic concentration (CC50) in [1] (BE(2)-C cells) is over 100000 nM. Also, the concentration at 2 h in data set [6] is 5 ng/mL. The Drug uptake entry in the data set on Brain [7] and with Brain [13] was “BLD” each time. This compound also displayed a t1/2 in data set [8] of 2.9 min. Further, in the data set with Plasma, the Cp entry is “BLD”. Besides, the inhibition at 4 h, 30 µM in [2] is -1.2%. The Activity is 4.9 ×10⁶ PFU/ml in [9] and 23.8 ×10⁶ PFU/ml with Fort Morgan virus. Also, in data set [10], the viability at 24 h, 25 µM was determined as 59.1%. Also, the IC50 in data set [3] is 700 nM. Besides, the figures for the concentration at 0.5 h in [11] and in data set [12] were 19 ng/g and 124 ng/mL, respectively.
